# Bioassay records (PubChem)
# PKD1 kinase inh = inhibitors of human PKD1 kinase, biochemical, fluorescence polarization. 200,000 compounds, 0.056% hits. Serine/threonine-protein kinase D1 (Homo sapiens), Q15139. inhibition, % (concentration not given with the values). PKD1 kinase fluorescence polarization assay; in the data active = inhibition above about 50%
# m-calpain inh = inhibitors of pig calpain II, primary screen, biochemical, fluorogenic peptide substrate, 1536-well | 220,000 compounds, 0.37% hits | purified calpain II, 30 min | AID 1236, 2008 | inhibition, % at 16 µM;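 active = inhibition above about 50%, limit read from the data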
# ROMK mod = ROMK potassium channel modulators, primary screen, cell-based, thallium flux, MLSMR library | ATP-sensitive inward rectifier potassium channel 1 (Homo sapiens), P48048 | Tet-inducible ROMK, thallium flux fluorescence; actives lie on both sides | B-score at 10 µM | 130,000 compounds, 2% hits | AID 1918, 2009;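 active = signal ratio slope over the read window, or its plate-corrected B-score, at least 3 SD from the plate mean, either direction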;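 note: B-score of the F/F0 ratio slope over 7 to 12 s after thallium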
# Target sequence (P48048 whole entry, looked up): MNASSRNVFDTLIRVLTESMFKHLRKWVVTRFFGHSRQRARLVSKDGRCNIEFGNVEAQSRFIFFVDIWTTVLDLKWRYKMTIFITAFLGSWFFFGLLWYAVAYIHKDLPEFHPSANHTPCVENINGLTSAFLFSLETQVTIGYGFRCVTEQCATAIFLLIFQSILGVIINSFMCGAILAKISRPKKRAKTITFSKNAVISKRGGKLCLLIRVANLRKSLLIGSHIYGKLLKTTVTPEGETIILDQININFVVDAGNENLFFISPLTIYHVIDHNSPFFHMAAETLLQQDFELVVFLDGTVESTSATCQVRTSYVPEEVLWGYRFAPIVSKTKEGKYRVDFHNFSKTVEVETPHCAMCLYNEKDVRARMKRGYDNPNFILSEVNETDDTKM
# KCC2 mod = KCC2 cotransporter modulators, thallium flux, primary screen, cell-based, HEK293 KCC2, FluoZin-2 fluorescence, MLSMR. Solute carrier family 12 member 5 (Homo sapiens), Q9H2X9. KCC2 cells, thallium flux FluoZin-2 fluorescence. B-score of Tl+ flux slope (higher = more flux/activation; lower = inhibition) at 10 µM. 190,000 compounds, 2.2% hits. AID 1456, 2008;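 active = thallium flux slope and its plate-corrected score both differing from the plate sample mean at a set confidence after two filtering rounds, in either direction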;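 note: slope of fluorescence scaled to starting intensity during 10 to 20 s after thallium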
# Arbovirus anti = antivirals against arbovirus infection, primary screen, cell-based, full library, 10K replicate subset | arbovirus infection cell-based antiviral screen | inhibition, % at 10 µM | 200,000 compounds, 0.37% hits | AID 1251, 2008; in the data active = inhibition above about 30%
# Mdm2 ligase inh = MDM2-luciferase reporter signal enhancers, primary screen, MDM2 E3 ligase inhibitor project, cell-based, luminescence, 1536-well; E3 ubiquitin-protein ligase Mdm2 (Homo sapiens), Q00987; 210,000 compounds, 0.11% hits; cell-based MDM2 ubiquitination luciferase reporter, 2 h; 0 = plate control, 100 = twice control, blank-subtracted; signal enhancement, % at 5 µM;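 active = signal enhancement of 30% or more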;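 note: luminescence tracks abundance of the self-degrading MDM2-luciferase fusion protein; higher signal means inhibition of MDM2 E3 ligase activity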
#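 Material: Stable MDM2–luciferase fusion reporter cells | Amount: 2000 cells seeded into each well | Dosing: One concentration, 5 µM, with 0.2% DMSO | Incubation: 4 h cell settling then 2 h compound exposure, 37 °C | Measured by: Luciferase luminescence | Read-out basis: % enhancement relative to plate controls after blank subtraction | Benchmarks: Control and blank well means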
# ROMK hit retest = ROMK channel modulator hit retest, confirmation, cell-based, thallium flux, duplicate, resupplied hits; shares compounds with ROMK mod; AID 1917, 2009; 3,000 compounds, 54% hits; normalized thallium flux (F/F0 slope) at 10 µM; fluorescence ratio; stronger effect = lower value;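 active = Flux at 10 µM at least 3 SD below or above vehicle control mean in one or both replicates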
# Numbers without * were called inactive; i = inactive; ? = inconclusive; . = no result shown. A selection: hits, their analogues and other compounds. The true share with any hit is near 3.7%.
SMILES,PKD1 kinase inh,m-calpain inh,ROMK mod,KCC2 mod,Arbovirus anti,Mdm2 ligase inh,ROMK hit retest
CC(C)c1ccc(/C=C(\c2nc3ccccc3[nH]2)S(=O)(=O)c2ccccc2)cc1,5.5,-29.9,-3.74*,-0.373,-33.3,27.2,0.0597*
O=C(NC1CCCCC1)[C@H](CSCc1ccccc1)N1Cc2ccccc2C1=O,-8.6,16.8,-3.42*,-1.09,-5.2,.,?
O=C(COc1ccccc1Br)NC1CCCC1,0.4,-2.9,.,-1.05,-8.1,-7.3,0.0688*
COc1ccc(-n2c(-c3ccco3)nc3c(cnn3-c3ccccc3C)c2=O)cc1,.,-17.9,0.377,-0.223,.,-11.5,.
C=CCCCCCCCCc1nc(SCC(=O)O)n[nH]1,.,-17.7,.,-0.0278,.,-6.5,.
CCOc1ccccc1N(C(=O)c1snc(C(N)=O)c1N)C(C(=O)NCCC(C)C)c1ccco1 (stereo unspecified),2.4,-59.0,-4.48*,-1.94,-9.8,2.9,0.0743
C=CCc1cc(Cl)ccc1OCCCNC(C)CC (stereo unspecified),-2.3,1.7,-2.63*,1.12,-26.4,4.5,0.0512*
CC(=O)c1ccc(-c2ccc(C(=O)N3CCCc4ccccc43)o2)cc1,-5.0,27.9,-3.54*,-3,-4.9,-2.2,0.057*
COc1ccc(S(=O)(=O)N(C)C)cc1NC(=O)COC(=O)c1nc2nccc(C)n2n1,.,-1.4,.,0.873,.,.,0.0751
CC(=O)N1CCC(Nc2ccc(C)cc2)CC1,-11.3,-32.9,.,0.775,11.9,-1.1,.
CCn1cc(S(=O)(=O)N2CCN(Cc3ccc(F)cc3)CC2)cn1,-2.2,-0.2,-23.4*,-1,-1.4,-37.8,0.0835
COc1cc(/C=N/NC(=O)c2cccc([N+](=O)[O-])c2)ccc1OCc1ccccc1,-14.9,31.5,.,-0.0497,-0.4,26.8,.
CCSc1nnc(NC(=O)NC(C)(C(F)(F)F)C(F)(F)F)s1,8.4,6.2,-0.878,0.329,8.2,-8.1,.
COc1ccc(CCNC(=O)CN(c2cccc([N+](=O)[O-])c2)S(C)(=O)=O)cc1OC,-8.6,1.7,-0.0473,0.0468,16.8,-14.8,0.0818
Cc1cccc(N(CC(O)CON=C2c3ccccc3-c3ccccc32)S(C)(=O)=O)c1 (stereo unspecified),-2.7,37.1,.,-0.406,-22.3,-20.3,.
Cn1cccc1/C=C1\SC(=Nc2cccc(O)c2)NC1=O,.,14.6,-2.27*,-2.31,.,-8.0,0.0746
FC(F)c1nc2ccccc2[nH]1,-5.4,-24.6,.,0.184,-1.3,-14.6,.
Cc1ccc(C(=O)O)cc1N=Cc1cc(Br)cc(Br)c1O,1.7,-26.4,5.13*,0.0186,-2.4,-2.9,0.108*
O=C(NN=C1CCCCCCCCCCC1)c1ccncc1,-1.1,-23.1,.,0.705,-1.2,-9.2,.
COCCOc1cc2ncnc(N3CCC(C(=O)O)CC3)c2cc1OCCOC,.,3.1,.,0.471,.,-12.6,.
O=C(NNC(=O)c1ccccc1Br)c1ccccc1Cl,-2.0,6.0,0.252,0.451,6.7,-7.3,.
COCC(C)N=C1NN=C(c2cc(C)n(Cc3ccccc3Cl)c2C)CS1 (stereo unspecified),-7.7,26.5,-0.233,0.718,10.6,-7.3,.
COc1ccc(CC(=O)N2CCCc3ccccc32)cc1,-6.7,0.1,.,0.385,7.1,-32.9,0.0774
CCCn1c(=O)c2c(C(=O)OCC)cc(-c3ccco3)nc2n(CCC)c1=O,-3.4,i,-3.82*,-2.1,-12.7,-16.8,0.0635*
CN(C)c1ccc(/C=N/NC(=O)c2ccccc2Cl)cc1,4.0,19.2,1.94,-0.31,-19.6,0.5,0.0876
